Reference: publication PMC3778312 (British Journal of Cancer, 2013)

Assay: Phase 1 safety monitoring of PX-866 with docetaxel
Format: in vivo, human
Procedure, shortened: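 Open-label dose escalation in cohorts of 6–9 patients at 4, 6 or 8 mg oral daily test compound plus docetaxel 75 mg m−2 IV every 21 days, with dexamethasone premedication. All patients receiving ≥1 dose had vital signs, labs and exams; AEs were graded by NCI CTCAE v4.02. DLTs included related grade ≥3 events, febrile grade 3/4 neutropenia, platelets <25 000 per μl and ANC <500 per μl for >7 days.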

Compound: C=CCN(/C=C1/C(=O)O[C@H](COC)[C@@]2(C)C1=C(O)C(=O)C1=C2[C@H](OC(C)=O)C[C@]2(C)C(=O)CC[C@@H]12)CC=C [PX-866]
- patients requiring PX-866 dose reductions (4 out of 43, all in the 8 mg cohort, vomiting and/or diarrhoea): 9%
- Treatment-emergent AE: Alopecia (PX-866 4 mg + docetaxel, N=10): 2 (20) N (%)
- Treatment-emergent AE: Anaemia (PX-866 4 mg + docetaxel, N=10): 2 (20) N (%)
- Treatment-emergent AE: Arthralgia (PX-866 4 mg + docetaxel, N=10): 0 (0) N (%)
- Treatment-emergent AE: Asthenia (PX-866 4 mg + docetaxel, N=10): 1 (10) N (%)
- Treatment-emergent AE: Bone pain (PX-866 4 mg + docetaxel, N=10): 0 (0) N (%)
- Treatment-emergent AE: Cough (PX-866 4 mg + docetaxel, N=10): 2 (20) N (%)
- Treatment-emergent AE: Decreased appetite (PX-866 4 mg + docetaxel, N=10): 1 (10) N (%)
- Treatment-emergent AE: Dehydration (PX-866 4 mg + docetaxel, N=10): 3 (30) N (%)
- Treatment-emergent AE: Diarrhoea (PX-866 4 mg + docetaxel, N=10): 7 (70) N (%)
- Treatment-emergent AE: Dizziness (PX-866 4 mg + docetaxel, N=10): 1 (10) N (%)
- Treatment-emergent AE: Dysgeusia (PX-866 4 mg + docetaxel, N=10): 2 (20) N (%)
- Treatment-emergent AE: Epistaxis (PX-866 4 mg + docetaxel, N=10): 1 (10) N (%)
- Treatment-emergent AE: Fatigue (PX-866 4 mg + docetaxel, N=10): 6 (60) N (%)
- Treatment-emergent AE: Hypokalemia (PX-866 4 mg + docetaxel, N=10): 2 (20) N (%)
- Treatment-emergent AE: Nausea (PX-866 4 mg + docetaxel, N=10): 5 (50) N (%)
- Treatment-emergent AE: Neutropenia (PX-866 4 mg + docetaxel, N=10): 6 (60) N (%)
- Treatment-emergent AE: Oedema peripheral (PX-866 4 mg + docetaxel, N=10): 4 (40) N (%)
- Treatment-emergent AE: Oropharyngeal pain (PX-866 4 mg + docetaxel, N=10): 1 (10) N (%)
- Treatment-emergent AE: Pyrexia (PX-866 4 mg + docetaxel, N=10): 1 (10) N (%)
- Treatment-emergent AE: Stomatitis (PX-866 4 mg + docetaxel, N=10): 1 (10) N (%)
- Treatment-emergent AE: Vomiting (PX-866 4 mg + docetaxel, N=10): 3 (30) N (%)
- Treatment-emergent AEs, frequency by severity: Grade 1 (PX-866 4 mg + docetaxel, N=10): 32 (56) N (%)
- Treatment-emergent AEs, frequency by severity: Grade 2 (PX-866 4 mg + docetaxel, N=10): 10 (18) N (%)
- Treatment-emergent AEs, frequency by severity: Grade 3 (PX-866 4 mg + docetaxel, N=10): 8 (14) N (%)
- Treatment-emergent AEs, frequency by severity: Grade 4 (PX-866 4 mg + docetaxel, N=10): 7 (12) N (%)
- Treatment-emergent AEs, frequency by severity: Grade 5 (PX-866 4 mg + docetaxel, N=10): 0 (0) N (%)
- Treatment-emergent AE: Alopecia (PX-866 6 mg + docetaxel, N=10): 6 (60) N (%)
- Treatment-emergent AE: Anaemia (PX-866 6 mg + docetaxel, N=10): 2 (20) N (%)
- Treatment-emergent AE: Arthralgia (PX-866 6 mg + docetaxel, N=10): 2 (20) N (%)
- Treatment-emergent AE: Asthenia (PX-866 6 mg + docetaxel, N=10): 4 (40) N (%)
- Treatment-emergent AE: Bone pain (PX-866 6 mg + docetaxel, N=10): 4 (40) N (%)
- Treatment-emergent AE: Constipation (PX-866 6 mg + docetaxel, N=10): 3 (30) N (%)
- Treatment-emergent AE: Cough (PX-866 6 mg + docetaxel, N=10): 5 (50) N (%)
- Treatment-emergent AE: Decreased appetite (PX-866 6 mg + docetaxel, N=10): 4 (40) N (%)
- Treatment-emergent AE: Dehydration (PX-866 6 mg + docetaxel, N=10): 1 (10) N (%)
- Treatment-emergent AE: Diarrhoea (PX-866 6 mg + docetaxel, N=10): 8 (80) N (%)
- Treatment-emergent AE: Dizziness (PX-866 6 mg + docetaxel, N=10): 2 (20) N (%)
- Treatment-emergent AE: Dysgeusia (PX-866 6 mg + docetaxel, N=10): 3 (30) N (%)
- Treatment-emergent AE: Epistaxis (PX-866 6 mg + docetaxel, N=10): 2 (20) N (%)
- Treatment-emergent AE: Fatigue (PX-866 6 mg + docetaxel, N=10): 7 (70) N (%)
- Treatment-emergent AE: Hypokalemia (PX-866 6 mg + docetaxel, N=10): 1 (10) N (%)
- Treatment-emergent AE: Nausea (PX-866 6 mg + docetaxel, N=10): 4 (40) N (%)
- Treatment-emergent AE: Neutropenia (PX-866 6 mg + docetaxel, N=10): 5 (50) N (%)
- Treatment-emergent AE: Oedema peripheral (PX-866 6 mg + docetaxel, N=10): 6 (60) N (%)
- Treatment-emergent AE: Oropharyngeal pain (PX-866 6 mg + docetaxel, N=10): 1 (10) N (%)
- Treatment-emergent AE: Pyrexia (PX-866 6 mg + docetaxel, N=10): 4 (40) N (%)
- Treatment-emergent AE: Stomatitis (PX-866 6 mg + docetaxel, N=10): 4 (40) N (%)
- Treatment-emergent AE: Vomiting (PX-866 6 mg + docetaxel, N=10): 5 (50) N (%)
- Treatment-emergent AEs, frequency by severity: Grade 1 (PX-866 6 mg + docetaxel, N=10): 36 (49) N (%)
- Treatment-emergent AEs, frequency by severity: Grade 2 (PX-866 6 mg + docetaxel, N=10): 30 (41) N (%)
- Treatment-emergent AEs, frequency by severity: Grade 3 (PX-866 6 mg + docetaxel, N=10): 5 (7) N (%)
- Treatment-emergent AEs, frequency by severity: Grade 4 (PX-866 6 mg + docetaxel, N=10): 3 (4) N (%)
- Treatment-emergent AEs, frequency by severity: Grade 5 (PX-866 6 mg + docetaxel, N=10): 0 (0) N (%)
- Treatment-emergent AE: Alopecia (PX-866 8 mg + docetaxel, N=23): 4 (17) N (%)
- Treatment-emergent AE: Anaemia (PX-866 8 mg + docetaxel, N=23): 9 (39) N (%)
- Treatment-emergent AE: Arthralgia (PX-866 8 mg + docetaxel, N=23): 5 (22) N (%)
- Treatment-emergent AE: Asthenia (PX-866 8 mg + docetaxel, N=23): 6 (26) N (%)
- Treatment-emergent AE: Bone pain (PX-866 8 mg + docetaxel, N=23): 5 (22) N (%)
- Treatment-emergent AE: Constipation (PX-866 8 mg + docetaxel, N=23): 8 (35) N (%)
- Treatment-emergent AE: Cough (PX-866 8 mg + docetaxel, N=23): 3 (13) N (%)
- Treatment-emergent AE: Decreased appetite (PX-866 8 mg + docetaxel, N=23): 10 (44) N (%)
- Treatment-emergent AE: Dehydration (PX-866 8 mg + docetaxel, N=23): 11 (48) N (%)
- Treatment-emergent AE: Diarrhoea (PX-866 8 mg + docetaxel, N=23): 18 (78) N (%)
- Treatment-emergent AE: Dizziness (PX-866 8 mg + docetaxel, N=23): 4 (17) N (%)
- Treatment-emergent AE: Dysgeusia (PX-866 8 mg + docetaxel, N=23): 3 (13) N (%)
- Treatment-emergent AE: Epistaxis (PX-866 8 mg + docetaxel, N=23): 4 (17) N (%)
- Treatment-emergent AE: Fatigue (PX-866 8 mg + docetaxel, N=23): 13 (57) N (%)
- Treatment-emergent AE: Hypokalemia (PX-866 8 mg + docetaxel, N=23): 6 (26) N (%)
- Treatment-emergent AE: Nausea (PX-866 8 mg + docetaxel, N=23): 16 (70) N (%)
